Assay: Toxicity liver stage against HepG2, at 10uM
Format: cell-based
Set-up: test concentration 10 uM, cell line HepG2-A16-CD81EGFP
Settings: human, HepG2-A16-CD81EGFP cells; read-out: INHIBITION
How it was run: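 Uninfected HepG2-A16-CD81EGFP cells, 3 × 10^3 per well, 1536-well, plated on prespotted compound at 10 μM final, parasite-free screening media added to match infected plates; puromycin 10 μM positive, DMSO 0.5% negative; run in parallel with 48 h PbLuc assay at 37 °C, 5% CO2; viability by CellTiter-Glo luminescence, normalized to controls.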

Compound | cytotoxicity at 10 µM [%]
O=C(NC1CC1)c1cccc(Oc2ccc3nncn3n2)c1 | -5.29
Cc1cc(Br)c2c(c1)C1(CC(=O)Nc3c1cnn3C(C)C)C(=O)N2 (stereo unspecified) | -10.3
CCNC(=O)N1CCC2(CC1)CCn1c(-c3ccccc3)cnc12 | -8.19
O=C(CO)N1CC2(CCN(c3ccccc3)C2)C1 | 8.98
CCN1CC2(CCN(C(=O)N(C)C)CC2)COc2ccccc2S1(=O)=O | 6.55
CN1CCN(C(=O)Cc2ccccn2)Cc2cccnc21 | -7.01
O=C1CC(c2ccc(C(=O)O)cc2)c2ncn(-c3cccnc3)c2N1 (stereo unspecified) | -1.64
CCCN1C(=O)CC(N2CCN(c3ccc(F)cc3)CC2)C1=O (stereo unspecified) | -3.03
CCOc1cccc(C(=O)Nc2ccn(CC)n2)c1 | 8.19
CCc1nnc(Nc2cccc(C3CCCN(CC(C)(C)C)C3)n2)s1 (stereo unspecified) | -33.9
CN1CC(c2cc(O)nc(NCc3cccc(F)c3)n2)CC1=O (stereo unspecified) | 1.96
CC(C)NC(=O)CCNC(=O)CCc1cc(Br)cs1 | -3.16
CSc1ccsc1C(=O)NCCNC(=O)C1CC1 | 1.93
CCc1ncc(CN(C)C2CCN(c3sccc3C#N)C2=O)s1 (stereo unspecified) | -0.876
CCc1[nH]ncc1C(=O)N1CCN(c2nccc(OC)n2)CC1 | 0.296
CNS(=O)(=O)c1ccc(CNC(=O)C2CCCN(C)C2)cc1 (stereo unspecified) | -10.5
Cc1cc(NC(=O)NCCOc2ccc(Cl)cn2)no1 | 9.08
Cn1c(=O)ccn(CC(=O)NCC2Cc3ccccc3O2)c1=O (stereo unspecified) | -0.387
CCC(C)(NCC(=O)OC)c1nc(C)cs1 (stereo unspecified) | -3.94
O=C(Nc1cc(Cl)ccn1)c1nc(N2CCCC2)ncc1Cl | -9.26
CCn1nc2c(cc1=O)CN(CC(=O)Nc1cc(C)no1)CC2 | -5.22
COCCN1CCC(NC(=O)C(C)C)CC1 | -2.45
O=S(=O)(c1ccc2c(c1)OCCO2)N1CCC(OCc2ccccn2)C1 (stereo unspecified) | -1.18

Compound | cytotoxicity at 10 µM [%]
CCOCC1CCN(C(=O)Nc2ccc3c(c2)CCCN3C)C1 (stereo unspecified) | 10.1
CSc1ccc(NCc2csc(C)n2)cc1F | -6.54
Cc1cccc(N(CCC#N)S(=O)(=O)CC2CCCCO2)c1 (stereo unspecified) | 6.48
Cc1n[nH]cc1CNC(C(=O)N1CCOCC1)c1ccccc1 (stereo unspecified) | 7.57
CCOc1ccc(CN2C(=O)CC3(CCCC3)C2=O)nc1 | -4.01
CCOCC(=O)N(C)c1ccc(F)c(Cl)c1 | -3.99
COCCCNC(=O)C1(NC(=O)c2ccc3[nH]ncc3c2)CCCC1 | -1.62
O=S1(=O)CCC(N(CCc2ccc3c(c2)CCO3)C2CC2)C1 (stereo unspecified) | -0.532
O=C(NCCn1cccc1)c1c(O)cc(F)cc1F | -5.22
CCc1nc(C2CCCN2Cc2nc(C3CC3)no2)no1 (stereo unspecified) | -21.4
O=C(CC1CN(Cc2ccccc2)CCO1)Nc1ccccc1F (stereo unspecified) | -2.05
Cc1cccc(OC2CCN(C(=O)CNC(=O)N(C)C)CC2)c1 | -0.951
CO[C@H]1CNC[C@@H]1NC(=O)c1cc(C)nc2c(C)cc(C)cc12 | 4.12
COc1nc2c(cc1C(=O)N1CCCCC1c1ccccn1)CCC2 (stereo unspecified) | -12.5
CNc1nc(C)c(C(=O)N2CCCCC2CCc2ccc(O)cc2)s1 (stereo unspecified) | 0.126
CCCOC(=O)N1CCCn2nc(C(=O)Nc3ccccc3)cc2C1 | 7.23
COc1ccc(N2CCN(C(=O)CCn3nnnc3C)CC2(C)C)cc1 | 10.4
Cc1ccncc1C(=O)N1CCCC(C(=O)CCc2ccccc2)C1 (stereo unspecified) | 18
CCS(=O)(=O)N1CCN(C(=O)c2cnc3[nH]nc(C)c3c2)CC1 | -5.68
CCc1cnc(N2CC[C@H]3[C@H]2CC(=O)N3c2cccnc2)nc1 | -9.62
O=C(NCC1CC1)[C@@H]1CC[C@@H]2[C@@H](CCN2Cc2ccco2)O1 | 4.62
O=C(CC1CC1)N1CC[C@@H]2[C@H](CC1)N(Cc1cccnc1)CCS2(=O)=O | 5.96
c1cnc(N2CCN(C3CCC[C@@H]4CN(CC5CC5)C[C@H]34)CC2)nc1 (stereo partly specified) | 8.97

Source: ChEMBL document CHEMBL4513216, “Probing the Open Global Health Chemical Diversity Library for Multistage-Active Starting Points for Next-Generation Antimalarials” (ACS Infect Dis, 2020)
